Experimental data from ChEMBL document CHEMBL4428023, “1,4-Dihydropyridines Active on the SIRT1/AMPK Pathway Ameliorate Skin Repair and Mitochondrial Function and Exhibit Inhibition of Proliferation in Cancer Cells” (J Med Chem, 2016).
Activity calls are given as the source filed them. No cut-off for these calls is given here.

Columns and labels:
[1] = tested on: HaCaT; test: Activation of AMPK/SIRT1 in human HaCaT cells assessed as nitric oxide production at 1 uM incubated for 1 hr by DAF-2D staining-based fluorescence assay; type: cell-based
Method in brief: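 HaCaT keratinocytes grown in DMEM with 10% FBS and antibiotics. Cells treated 1 h (single-point 1 µM; dose-response at 5, 25, 50 µM). 5 µM DAF-2D added to complete medium. Cells then washed in PBS, trypsinized and analysed by flow cytometry for DAF fluorescence (ex 485/em 538 nm). Read-out is % DAF-positive cells relative to DMSO control.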

[2] = tested on: HaCaT; test: Activation of AMPK/SIRT1 in human HaCaT cells assessed as nitric oxide production at 10 uM incubated for 1 hr in presence of EX-527 by DAF-2D staining-based fluorescence assay; type: cell-based
Method in brief: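 HaCaT cells in DMEM with 10% FBS. DHP (10 µM) given for 1 h alone or together with 10 µM AMPK inhibitor compound C or 10 µM SIRT1 inhibitor EX-527. Intracellular NO read by flow cytometry after loading with 5 µM DAF-2D in medium (ex 485/em 538 nm). Expressed as % DAF-positive cells versus DMSO.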

[3] = biological target: T1, NAD-dependent protein deacetylase sirtuin-1 (Homo sapiens) (UniProt Q96EB6); test: Activation of SIRT1 in […] at 1 uM by fluorimetric assay; type: cell-free; conditions: HaCaT, TDE = time-dependent effect
T1 sequence (whole entry): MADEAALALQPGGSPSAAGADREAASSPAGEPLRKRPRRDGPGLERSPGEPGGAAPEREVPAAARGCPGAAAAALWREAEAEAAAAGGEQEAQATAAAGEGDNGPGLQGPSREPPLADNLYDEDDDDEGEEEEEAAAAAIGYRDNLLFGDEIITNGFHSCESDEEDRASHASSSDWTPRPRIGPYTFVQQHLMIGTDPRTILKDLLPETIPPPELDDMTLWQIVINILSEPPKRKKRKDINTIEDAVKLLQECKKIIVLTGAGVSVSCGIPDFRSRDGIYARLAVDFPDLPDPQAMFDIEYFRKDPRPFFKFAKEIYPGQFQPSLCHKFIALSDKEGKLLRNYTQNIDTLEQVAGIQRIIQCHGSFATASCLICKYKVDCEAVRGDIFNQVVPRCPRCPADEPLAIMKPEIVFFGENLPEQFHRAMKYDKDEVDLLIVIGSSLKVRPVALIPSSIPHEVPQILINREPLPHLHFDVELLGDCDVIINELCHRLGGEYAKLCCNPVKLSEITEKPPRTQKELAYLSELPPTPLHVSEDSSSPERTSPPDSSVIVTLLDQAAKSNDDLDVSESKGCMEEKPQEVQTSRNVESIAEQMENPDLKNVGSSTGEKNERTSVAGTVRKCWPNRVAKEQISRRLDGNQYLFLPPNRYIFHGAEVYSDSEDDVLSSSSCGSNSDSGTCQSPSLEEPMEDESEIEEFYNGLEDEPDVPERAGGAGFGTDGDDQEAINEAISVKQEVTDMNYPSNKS

[4] = tested on: Mus musculus; test: Wound healing activity in CD1 mouse assessed as decrease in epithelial gap at 1 uM administered topically on wound everyday for 14 days by biopsy punch assay; type: functional, organism-based
Method in brief: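 Male CD1 mice, 8 weeks old, anaesthetized i.p. with medetomidine 1 mg/kg plus ketamine 75 mg/kg, then biopsy-punch wounded. Compound (1 µM) in 20 µL saline applied directly to the wound daily for 14 days; solvent-treated group as control. Epithelial gap and % wound closure followed over time.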

[5] = Antiproliferative activity against human SAN cells assessed as cell viability after 72 hrs by MTT assay; type: functional, cell-based
Method in brief: (§1)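 Cells grown in RPMI with 10% fetal calf serum and penicillin, seeded in sextuplicate at 3 × 10^3 cells/well. After 24 h, cells were exposed 72 h to 5–200 µM. Viability was measured by MTT and expressed as treated/untreated × 100. IC50 was calculated from three independent experiments, reported as mean ± SD.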

[6] = tested on: A549; test: Antiproliferative activity against human A549 cells assessed as cell viability after 72 hrs by MTT assay; type: functional, cell-based; conditions: A549, 72 h; method in brief: as §1
[7] = tested on: NCI-H1299; test: Antiproliferative activity against human NCI-H1299 cells assessed as cell viability after 72 hrs by MTT assay; type: functional, cell-based; conditions: NCI-H1299, 72 h; method in brief: as §1
[8] = tested on: HT-29; test: Antiproliferative activity against human HT-29 cells assessed as cell viability after 72 hrs by MTT assay; type: functional, cell-based; conditions: HT-29, 72 h; method in brief: as §1
[9] = tested on: Caov-3 cell line; test: Antiproliferative activity against human Caov3 cells assessed as cell viability after 72 hrs by MTT assay; type: functional, cell-based; conditions: Caov-3, 72 h; method in brief: as §1
[10] = species on record: Cavia porcellus; test: Potency index, ratio of potency for test compound to potency for nifedipine for inhibition of calcium channel in guinea pig ileum longitudinal smooth muscle assessed as inhibition of calcium-induced contraction; type: tissue-based
[11] = biological target: T1, NAD-dependent protein deacetylase sirtuin-1 (Homo sapiens); test: Activation of full-length GST-tagged recombinant human SIRT1 assessed as enzyme activity obtained with subtraction of intrinsic fluorescence using p53-based untagged peptide as substrate at 50 uM after 30 mins by SIRTainty assay

CCOC(=O)C1=CN(C(=O)c2ccccc2)C=C(C(=O)OCC)C1c1ccccc1
Activity [1]: Active
Activity [2]: inactive
Activity [3]: Tde
Activity [4]: Active
IC50 [5]: 161 µM
IC50 [6]: 169 µM
IC50 [7]: 125 µM
IC50 [8]: 80 µM
IC50 [9]: > 200 µM
Ratio [10]: 720
Activity [11]: 153%
